Measured values taken from ChEMBL document CHEMBL1157654, “Synthesis and in vitro biological evaluation of carbon-11-labeled quinoline derivatives as new candidate PET radioligands for cannabinoid CB2 receptor imaging” (Bioorg Med Chem, 2010).

Columns and labels:
[1] = target: T1, Cannabinoid receptor 1 (Homo sapiens, UniProt P21554); assay: Displacement of [3H]CP-55940 from CB1 receptor at 10 uM
[2] = Selectivity ratio of Ki for CB1 receptor to Ki for CB2 receptor
In short: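 Ratio of CB1 Ki to CB2 Ki, both from [³H]CP55940 competition binding (pH 7.4 Tris–HCl/EDTA/MgCl₂/BSA buffer) with Ki fitted by non-linear regression of competition isotherms.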

[3] = target: T2, Cannabinoid receptor 2 (Homo sapiens, UniProt P34972); assay: Displacement of [3H]CP-55940 from CB2 receptor
T2 sequence (P34972 whole entry): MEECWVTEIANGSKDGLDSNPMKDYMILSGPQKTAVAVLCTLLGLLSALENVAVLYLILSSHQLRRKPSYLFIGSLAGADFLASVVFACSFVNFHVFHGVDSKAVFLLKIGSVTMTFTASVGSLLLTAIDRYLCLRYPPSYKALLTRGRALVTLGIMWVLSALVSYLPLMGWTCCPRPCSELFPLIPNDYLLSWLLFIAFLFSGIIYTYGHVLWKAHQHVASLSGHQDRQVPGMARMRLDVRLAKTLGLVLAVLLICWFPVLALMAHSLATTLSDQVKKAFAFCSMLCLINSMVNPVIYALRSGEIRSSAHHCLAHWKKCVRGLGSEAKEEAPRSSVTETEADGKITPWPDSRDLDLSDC
In short: (§1)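 Radioligand competition binding at CB1 or CB2 with [³H]CP55940; CP55940 reference. Ki (nM) obtained from non-linear regression of competition binding isotherms (secondary assay).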

[4] = target: T2, Cannabinoid receptor 2; assay: Displacement of [3H]CP-55940 from CB2 receptor at 10 uM
[5] = target: T1, Cannabinoid receptor 1; assay: Displacement of [3H]CP-55940 from CB1 receptor; in short: as §1

T1 sequence (P21554 whole entry): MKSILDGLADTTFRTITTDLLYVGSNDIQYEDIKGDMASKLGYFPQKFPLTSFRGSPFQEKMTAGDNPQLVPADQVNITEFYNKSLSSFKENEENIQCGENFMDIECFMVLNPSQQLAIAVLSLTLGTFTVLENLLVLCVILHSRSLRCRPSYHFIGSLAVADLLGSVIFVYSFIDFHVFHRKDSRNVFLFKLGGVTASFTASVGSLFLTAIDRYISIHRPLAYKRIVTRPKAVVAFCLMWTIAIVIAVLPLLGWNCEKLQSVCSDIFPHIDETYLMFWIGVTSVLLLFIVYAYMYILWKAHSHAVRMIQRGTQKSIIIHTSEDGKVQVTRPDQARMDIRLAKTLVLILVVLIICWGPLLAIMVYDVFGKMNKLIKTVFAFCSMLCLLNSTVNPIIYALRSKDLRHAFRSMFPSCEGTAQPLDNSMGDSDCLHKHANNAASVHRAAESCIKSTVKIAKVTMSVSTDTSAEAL

Row | Compound | Activity [1] | Ratio Ki [2] | Ki [3] | Activity [4] | Ki [5]
1 | CCCCCOc1c(OC)ccc2cc(C(=O)NCCc3ccccc3)c(Cl)nc12 | 73.7% | > 20.1 | 497 nM | 86.3% | > 10000 nM
2 | CCCCCOc1c(OC)ccc2cc(C(=O)NCCc3ccc(F)cc3)c(=O)[nH]c12 | 26.3% | > 1850 | 5.4 nM | 101% | > 10000 nM
3 | CCCCCOc1c(OC)ccc2cc(C(=O)NCCc3ccc(Cl)cc3)c(Cl)nc12 | 34.4% | > 9.92 | 1010 nM | 74.1% | > 10000 nM
4 | CCCCCOc1c(OC)ccc2cc(C(=O)NCCCc3ccccc3)c(=O)[nH]c12 | 51.4% | 31.3 | 10.3 nM | 104% | 323 nM
5 | CCCCCOc1c(OC)ccc2cc(C(=O)NCCc3ccc(OC)cc3)c(Cl)nc12 | 71% | > 7.51 | 1330 nM | 65.9% | > 10000 nM
6 | CCCCCOc1c(OC)ccc2cc(C(=O)NCCc3ccc(OC)cc3)c(=O)[nH]c12 | 68.7% | 26.2 | 27.9 nM | 102% | 733 nM
7 | CCCCCOc1c(OC)ccc2cc(C(=O)NCCCc3ccccc3)c(Cl)nc12 | 66.3% | > 9.36 | 1070 nM | 59.2% | > 10000 nM
8 | CCCCCOc1c(OC)ccc2cc(C(=O)NCCc3ccc(F)cc3)c(Cl)nc12 | 64.8% | 121 | 23.8 nM | 104% | 2880 nM
9 | CCCCCOc1c(OC)ccc2cc(C(=O)NCCc3ccccc3)c(=O)[nH]c12 | 63.4% | 28.3 | 6.92 nM | 103% | 196 nM
10 | CCCCCOc1c(OC)ccc2cc(C(=O)NCCc3ccc(Cl)cc3)c(=O)[nH]c12 | -9% | > 1070 | 9.37 nM | 102% | > 10000 nM
